# ChEMBL document CHEMBL1151695, “Design, synthesis and preliminary pharmacological evaluation of new analogues of DM232 (unifiram) and DM235 (sunifiram) as cognition modulators” (Bioorg Med Chem, 2008)
# What was measured:
# Mus musculus [1] = experiment: Antiamnesic activity in scopolamine-induced mouse assessed as latency time to enter dark room in retention session at 30 mg/kg, ip treated 20 mins before training session by passive avoidance test; format: functional; details: route intraperitoneal
# Outline: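 Mouse step-through passive avoidance in a two-compartment box (lit and dark, guillotine door); entry into the dark side is punished by a fall from 40 cm into a 10 °C water bath. Drug given ip 20 min before training. Scopolamine 1.5 mg/kg given immediately after training. Retention tested the next day, read as latency to enter the dark room. Mice not entering within 60 s at training were excluded.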
# Mus musculus [2] = experiment: Antiamnesic activity in ip dosed mouse assessed as reversal of scopolamine-induced memory loss treated 20 mins before training session by passive avoidance test; format: functional; details: read-out: MED
# Outline: (§1)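 Step-through passive avoidance in mice: lit and dark compartments joined by a guillotine door. Entering the dark side drops the mouse 40 cm into 10 °C water, a non-painful punishment. Mice not entering within 60 s at training were excluded. Compound given ip at 1:10 dilution steps […], 20 min before training. Vehicle was saline or saline/DMSO 4:1. Scopolamine 1.5 mg/kg ip immediately after punishment. Retention tested next day. MED is the lowest dose reversing amnesia.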
# Mus musculus [3] = experiment: Antiamnesic activity in scopolamine-induced mouse assessed as latency time to enter dark room in training session at 30 mg/kg, ip treated 20 mins before training session by passive avoidance test; format: functional; details: route intraperitoneal
# Mus musculus [4] = experiment: Effect on passive avoidance in mouse assessed as latency time to enter dark room in retention session at 0.01 mg/kg, ip treated 20 mins before training session; format: functional; details: route intraperitoneal
# Outline: (§2)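 Same step-through passive avoidance without scopolamine. Punishment is a 40 cm fall into 10 °C water on entering the dark room. Mice not entering within 60 s at training were excluded. Compound given ip at 1:10 dilution steps, 20 min before training, in saline or saline/DMSO 4:1. Controls received an extra saline injection right after training. Latency to enter the dark room recorded at training and at next-day retention.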
# Mus musculus [5] = organism: Mus musculus; experiment: Effect on passive avoidance in mouse treated 20 mins before training session; format: functional; details: read-out: MED; outline: as §2
# Mus musculus [6] = experiment: Effect on passive avoidance in mouse assessed as latency time to enter dark room in training session at 0.01 mg/kg, ip treated 20 mins before training session; format: functional; details: route intraperitoneal; outline: as §2
# Mus musculus [7] = experiment: Antiamnesic activity in scopolamine-induced mouse assessed as latency time to enter dark room in retention session at 0.001 mg/kg, ip treated 20 mins before training session by passive avoidance test; format: functional; details: route intraperitoneal; outline: as §1
# Mus musculus [8] = experiment: Antiamnesic activity in scopolamine-induced mouse assessed as latency time to enter dark room in training session at 0.001 mg/kg, ip treated 20 mins before training session by passive avoidance test; format: functional; details: route intraperitoneal; outline: as §1
# Mus musculus [9] = organism: Mus musculus; experiment: Toxicity in mouse assessed as motor coordination after 45 mins by rotarod test; format: organism-based; details: in vivo, 0.75 h
# Outline: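 Rota-rod: rod 30 cm long, 15 cm above the base, split into five sections, rotating at 16 rpm. Falls counted over 30 s. Mice with fewer than 3 or more than 6 falls in the pretest were rejected. Performance measured at pretest and 15, 30 and 45 min after test start. Compared with saline-treated mice.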
# Mus musculus [10] = organism: Mus musculus; experiment: Toxicity in mouse assessed as spontaneous motility and inspection activity after 5 mins by hole board test; format: organism-based; details: in vivo
# Outline: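 Hole-board: 40 cm square plane with 16 holes of 3 cm, arranged 4×4. Each mouse placed centrally and free to move for […]. Photocells counted locomotion (spontaneous motility) and hole exploration, both as counts in 5 min. Compared with saline-treated mice.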
Compound,Activity (Mus musculus [1]) [s],minimal effective dose (Mus musculus [2]) [mg/kg],Activity (Mus musculus [3]) [s],Activity (Mus musculus [4]) [s],minimal effective dose (Mus musculus [5]) [mg/kg],Activity (Mus musculus [6]) [s],Activity (Mus musculus [7]) [s],Activity (Mus musculus [8]) [s],Activity (Mus musculus [9]),Activity (Mus musculus [10])
NC(=O)CN1CCCC1=O [PIRACETAM],108.8,30,17.6,–,–,–,–,–,–,–
CCC(=O)N1CCN(C(=O)c2ccccc2)CC1 [SUNIFIRAM],–,0.001,–,126.7,0.01,18.1,91.5,20.5,Non-toxic,Non-toxic
O=C1CCC2CN(S(=O)(=O)c3ccc(F)cc3)CCN12 (centres undefined) [UNIFIRAM],–,0.001,–,131.6,0.01,15.4,104.4,19.7,Non-toxic,Non-toxic
